# Screening data as filed in PubChem.
# TCR-CD3 inh – inhibitors of human TCR-CD3 interaction. TAMRA-labeled TCR probe fluorescence, biochemical. actives 0.37% (n = 360,000). inhibition, % at 9.4 µM. AID 651800; in the data active means inhibition above about 19%;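 further: recombinant mutant TCR 2C K166C tagged with TAMRA read by polarization; 0% = receptor in buffer alone and 100% = receptor with positive control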
# DDE Tn7 FP inh – DD(E)-Tn7 binding inhibition, primary FP screen; inhibition, % at 8.3 µM; FP displacement of FITC-Tn7 peptide from fibrin DD(E); 0% = median of compound wells per plate; actives 0.13% (n = 370,000); AID 720508; P02675;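 active means inhibition above the mean of compounds falling within the control limits plus 3 SD of them, cut at about 14% in these data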;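 further: 0% = plate median of compound wells and 100% = 10 µM Aha-Tn7 peptide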
#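 Also added: labelled Tn7 tracer, 0.1 µM; Assay system: human fibrin DD(E) protein; Amount: 2 µM fibrin DD(E); Schedule: 10 min compound pre-incubation, 3 h probe incubation at room temperature; Repeats: one replicate per compound; Read-out basis: percent inhibition; Measured by: fluorescence polarization of the labelled Tn7 tracer.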
# HTRA1 inhibitor – HTRA1 (human) protease inhibition; recombinant HTRA1, FP-rhodamine activity-based probe, fluorescence polarization; actives 0.5% (n = 340,000); inhibition, % at 5.96 µM; Q92743; AID 504803; in the data active means inhibition above about 36%;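 further: 0% = enzyme with DMSO and 100% = wells lacking enzyme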
# ABHD4 inh – inhibits mouse alpha/beta hydrolase domain 4; AID 720543; actives 0.54% (n = 370,000); purified mABHD4, FP-Rh probe fluorescence polarization; inhibition, % at 8.92 µM;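 active means inhibition exceeding the mean over every tested compound plus 3 SD, cut at about 30% in these data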;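 further: 0% = plate median of compound wells and 100% = S159A mutant with DMSO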
#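 Test system: mouse ABHD4 enzyme, wild type. Reagent: FP-Rh fluorescent activity-based probe, added after compound pre-incubation. Timing: pre-incubation 45 min, probe exposure 60 min, at 25 °C. Technique: FP readout, ex 525 nm / em 598 nm. Benchmarks: high control S159A mutant with DMSO, low control median of compound wells.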
# DDE Tn6 FP inh – DD(E)-Tn6 binding inhibition, primary FP screen; Fibrin DD(E) TRITC-Tn6 fluorescence polarization displacement; inhibition, % at 8.3 µM; actives 0.21% (n = 370,000); AID 720509;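 active means inhibition above a per-campaign cutoff: mean of compounds within control limits plus 3 SD, cut at about 15% in these data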;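 further: 0% = median of all compound wells on the plate and 100% = blocking peptide control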
# An asterisk follows results filed as active; nt = not tested or not shown. These entries were drawn from the full list.
SMILES,TCR-CD3 inh,DDE Tn7 FP inh,HTRA1 inhibitor,ABHD4 inh,DDE Tn6 FP inh
COc1ccc(C(O)P(=O)(Oc2ccccc2)Oc2ccccc2)cc1 (stereo not given),2,-5,-5,25,-1
Cc1cc(OC(=O)c2cccs2)c2c3c(c(=O)oc2c1)CCCC3,-8,-8,-4,-9,-4
CCCCn1c(O)c(/C=N/NC(=O)c2ccncc2)c(=O)[nH]c1=S,-59,5,-27,-69,-2
CN1CCC(O)(c2cccs2)C(C(=O)c2cccs2)C1 (stereo not given),-2,3,4,-3,4
O=C1C(=O)N(c2ccccc2)P(=O)(N(CCCl)CCCl)N1c1ccccc1,5,5,5,4,0
